# Source: article PMC3620022 (Molecular cancer therapeutics, 2012)
# Residue numbers refer to the chain shown, from its start. Values joined by “and” are separate entries in the source; they are usually repeats but may differ in a detail not shown here. Equal entries are not always repeated.
# How the values were obtained:
# [1] = molecular target: T1, recombinant GAC (residues 128-603) (Mus musculus, UniProt D3Z7P3); experiment: Recombinant GAC two-step glutaminase assay; type: biochemical; details: for inhibition of phosphate-activated enzyme: GAC activated by inorganic phosphate before inhibitor
# T1 sequence (D3Z7P3 128-603 isoform D3Z7P3-2): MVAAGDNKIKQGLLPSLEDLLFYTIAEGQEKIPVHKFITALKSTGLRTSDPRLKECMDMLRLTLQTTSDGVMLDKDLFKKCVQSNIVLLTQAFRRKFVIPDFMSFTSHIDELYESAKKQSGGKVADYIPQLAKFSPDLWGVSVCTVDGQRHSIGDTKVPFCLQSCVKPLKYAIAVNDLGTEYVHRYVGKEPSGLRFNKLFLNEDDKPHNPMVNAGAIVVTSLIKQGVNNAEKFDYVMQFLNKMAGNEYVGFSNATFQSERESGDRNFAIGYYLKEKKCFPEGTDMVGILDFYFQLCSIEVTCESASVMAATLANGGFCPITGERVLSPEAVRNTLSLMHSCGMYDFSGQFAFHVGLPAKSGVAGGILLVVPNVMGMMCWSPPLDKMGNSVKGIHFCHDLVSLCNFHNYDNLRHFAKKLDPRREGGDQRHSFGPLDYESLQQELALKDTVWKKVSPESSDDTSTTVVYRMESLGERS
# F532L GAC mutant = molecular target: T2, F532L GAC mutant (Mus musculus, UniProt D3Z7P3, F532L); experiment: Recombinant protein assay with F532L GAC mutant; type: biochemical; details: concentrations up to 50 μM
# T2 sequence (D3Z7P3 72-603 isoform D3Z7P3-2 F532L): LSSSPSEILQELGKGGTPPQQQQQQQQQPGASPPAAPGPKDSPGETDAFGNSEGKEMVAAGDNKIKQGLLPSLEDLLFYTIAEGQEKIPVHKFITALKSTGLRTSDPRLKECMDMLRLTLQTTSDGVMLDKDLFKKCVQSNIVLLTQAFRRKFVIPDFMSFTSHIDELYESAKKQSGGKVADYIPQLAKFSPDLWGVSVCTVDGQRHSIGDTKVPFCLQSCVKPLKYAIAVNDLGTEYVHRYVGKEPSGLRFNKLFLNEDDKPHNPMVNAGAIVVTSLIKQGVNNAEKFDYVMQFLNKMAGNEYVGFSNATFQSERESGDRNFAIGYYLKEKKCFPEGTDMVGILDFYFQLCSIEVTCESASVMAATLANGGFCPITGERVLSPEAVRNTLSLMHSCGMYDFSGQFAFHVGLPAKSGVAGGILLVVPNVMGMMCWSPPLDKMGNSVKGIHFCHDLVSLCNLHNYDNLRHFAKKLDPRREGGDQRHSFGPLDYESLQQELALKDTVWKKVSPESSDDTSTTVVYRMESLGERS
# In short: (§1)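 Mouse GAC residues 72-603 in pET28a, wild type or site-directed mutant. Inhibitor in DMSO mixed with 50 nM enzyme and 21 mM glutamine in pH 8.6 Tris-acetate, then inorganic phosphate (136 mM) added; 10 min at 37°C; acid quench. Glutamate read by glutamate dehydrogenase/NAD coupling, A340 after 45 min room temperature against NAD-free blank; duplicates. IC50 from fixed-slope inhibitor curve fit.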
# MDA-MB-231 cells = experiment: MDA-MB-231 cell proliferation assay; type: cell-based, human
# [2] = molecular target: T3, full-length wild-type GAC (Δ72 GAC) (Mus musculus, UniProt D3Z7P3); experiment: Recombinant protein assay with full-length wild-type GAC; type: biochemical
# T3 sequence (D3Z7P3 72-603 isoform D3Z7P3-2): T2 sequence (D3Z7P3 72-603 isoform D3Z7P3-2 F532L) with L461F
# In short: as §1
# R539L GAC mutant = molecular target: T4, R539L GAC mutant (Mus musculus, UniProt D3Z7P3, R539L); experiment: Recombinant protein assay with R539L GAC mutant; type: biochemical; details: concentrations up to 50 μM
# T4 sequence (D3Z7P3 72-603 isoform D3Z7P3-2 R539L): T2 sequence (D3Z7P3 72-603 isoform D3Z7P3-2 F532L) with L461F, R468L
# In short: as §1
inhibition at 10 µM [1] [%],inhibition at 25 µM [1] [%],inhibition at 50 µM [1] [%],"IC50 ([1]; IC50, GAC 50 nM, glutamine 21 mM, phosphate 136 mM, 10 min, fixed slope inhibitor model, shorter GAC construct)",inhibition of mutant (F532L GAC mutant),"IC50 (MDA-MB-231 cells; Homo sapiens, MDA-MB-231) [µM]",IC50 [2] [µM],inhibition of mutant (R539L GAC mutant),IC50 (MDA-MB-231 cells; MDA-MB-231 cell proliferation) [µM],SMILES,inhibition of phosphate-activated enzyme [1]
21 ± 5,94 ± 1,95 ± 1,9.3 µM and ~10 µM,detectable inhibition was not observed,4.2,19,detectable inhibition was not observed,,"CN(C)c1ccc(C2Nc3ccc4ccccc4c3C3=C2C(=O)CC(C)(C)C3)cc1Br (centres unmarked) [compound 968, 5-(3-bromo-4-(dimethylamino)phenyl)-2,2-dimethyl-2,3,5,6-tetrahydrobenzo[a]phenanthridin-4(1H)-one]",unable to inhibit the phosphate-activated enzyme
,,,,,,,,3,"O=C(Cc1ccccc1)Nc1nnc(CCSCCc2nnc(NC(=O)Cc3ccccc3)s2)s1 [BPTES, reference compound]",able to do so
